The source made the active and inactive calls. The calls are words filed in the database; no cut-off is given here.
Columns and labels:
[1] = biological target: T1, Fatty-acid amide hydrolase 1 (Rattus norvegicus, UniProt P97612); test: Inhibition of Wistar rat brain FAAH assessed as [3H]arachidonoylethanolamide hydrolysis
T1 sequence (P97612 whole entry): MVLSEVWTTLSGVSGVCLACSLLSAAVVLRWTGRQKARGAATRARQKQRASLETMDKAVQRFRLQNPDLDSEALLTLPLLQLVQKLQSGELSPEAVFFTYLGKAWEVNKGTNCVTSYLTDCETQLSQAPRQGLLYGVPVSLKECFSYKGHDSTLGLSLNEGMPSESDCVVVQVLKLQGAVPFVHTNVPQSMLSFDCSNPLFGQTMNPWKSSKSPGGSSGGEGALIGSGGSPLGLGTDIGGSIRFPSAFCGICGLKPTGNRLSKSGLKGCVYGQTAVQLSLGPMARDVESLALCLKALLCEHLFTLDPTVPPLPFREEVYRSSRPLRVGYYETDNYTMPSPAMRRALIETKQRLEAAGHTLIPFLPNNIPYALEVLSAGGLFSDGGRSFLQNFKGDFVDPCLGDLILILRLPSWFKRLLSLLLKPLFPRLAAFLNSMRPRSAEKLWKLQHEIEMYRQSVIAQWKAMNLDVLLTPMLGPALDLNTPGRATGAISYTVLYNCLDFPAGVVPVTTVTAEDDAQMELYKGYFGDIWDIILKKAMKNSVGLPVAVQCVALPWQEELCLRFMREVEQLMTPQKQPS

[2] = biological target: T2, Monoglyceride lipase (Homo sapiens, UniProt Q99685); test: Inhibition of human recombinant MGL
T2 sequence (Q99685 whole entry): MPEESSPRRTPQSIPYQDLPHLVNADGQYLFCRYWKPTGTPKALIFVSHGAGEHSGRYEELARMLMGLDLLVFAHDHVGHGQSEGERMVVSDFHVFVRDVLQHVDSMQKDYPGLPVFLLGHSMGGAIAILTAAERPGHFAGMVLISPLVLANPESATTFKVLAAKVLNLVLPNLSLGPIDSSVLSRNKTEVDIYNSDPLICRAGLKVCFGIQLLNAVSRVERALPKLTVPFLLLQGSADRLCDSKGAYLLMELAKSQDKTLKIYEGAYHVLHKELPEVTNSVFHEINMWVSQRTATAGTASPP

[3] = biological target: T3, Monoglyceride lipase (Homo sapiens) (UniProt Q99685); test: Inhibition of human recombinant MGL assessed as residual enzyme activity at 1 mM
T3 sequence (whole entry): T2 sequence (Q99685 whole entry)

[4] = biological target: T3, Monoglyceride lipase (Homo sapiens); test: Inhibition of human recombinant MGL at 100 uM
How it was run: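 Human recombinant MGL as enzyme source with 2-AG as substrate. Single-concentration screen at 100 µM, expressed as percent inhibition. Mean of two independent experiments, each performed in duplicate.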

Compound	IC50 [1] [nM]	IC50 [2] [nM]	Activity [3] [%]	inhibition [4] [%]	Activity [4]
OB(O)c1cc2ccccc2o1	330	100000	8.4		
N#Cc1cccc(B(O)O)c1	1600			21	
OB(O)c1cccc(C(F)(F)F)c1	80	38000			
N#Cc1ccc(B(O)O)cc1	290			36	
CCCCCCCCCc1ccc(B(O)O)cc1	9.1	7900			
OB(O)c1ccccc1F	710			13	
OB(O)c1ccccc1 [PHENYLBORONIC ACID]	2600				inactive
COc1ccccc1B(O)O	13000			11	
OB(O)/C=C/c1ccc(-c2ccccc2)cc1	14				
OB(O)c1ccc(F)cc1	1500			3	
OB(O)c1ccc(C(F)(F)F)cc1	36				
OB(O)c1ccc(-c2ccccc2)cc1 [BIPHENYLBORONIC ACID]	21				
OB(O)c1ccccc1C(F)(F)F	68000			20	
COc1cccc(B(O)O)c1				7	
OB(O)c1ccccc1-c1ccccc1	110000			2	
OB(O)c1cccc(-c2ccccc2)c1	130				
CCOC(=O)c1cccc(B(O)O)c1	120			34	
OB(O)c1ccc(F)nc1	10000			2	
COc1ccc(B(O)O)cc1	2000			11	
OB(O)c1cc2ccccc2s1	150	32000			
O=[N+]([O-])c1ccc(B(O)O)cc1	210			43	

Reference: ChEMBL document CHEMBL1140204, “Discovery of boronic acids as novel and potent inhibitors of fatty acid amide hydrolase” (J Med Chem, 2008)
